Experimental data as given in ChEMBL document CHEMBL1156609, “9-N-Substituted berberine derivatives: stabilization of G-quadruplex DNA and down-regulation of oncogene c-myc” (Bioorg Med Chem, 2008).
Active and inactive are the calls of the source. No cut-off for these calls is given here.

Key:
Homo sapiens [1] = organism: Homo sapiens; test: Binding affinity to human c-myc G-quadruplex Pu18 DNA assessed as change melting temperature at 2.0 uM by FRET melting assay
How it was run: (§1)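 FRET melting of dual-labelled Pu18 (5'-FAM/3'-TAMRA), 0.2 μM, in 10 mM Tris–HCl pH 7.2 with 0.2 mM KCl, compound 2.0 μM; fluorescence recorded on a real-time PCR instrument; Tm read from melting curves, ΔTm relative to no-compound control.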

Homo sapiens [2] = organism: Homo sapiens; test: Binding affinity to duplex F10T DNA assessed as change melting temperature at 2.0 uM by FRET melting assay
Homo sapiens [3] = organism: Homo sapiens; test: Binding affinity to human c-myc G-quadruplex Pu18 DNA assessed as melting temperature at 2.0 uM by FRET melting assay; how it was run: as §1
[4] = Cytotoxicity against human GLC cells by MTT assay; format: functional, cell-based
How it was run: (§2)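 MTT cytotoxicity assay against tumour cells; IC50 taken as mean of three independent assays.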

NCI = test: Cytotoxicity against human NCI cells by MTT assay; format: functional, cell-based; how it was run: as §2
[5] = Binding affinity to duplex F10T DNA assessed as melting temperature at 2.0 uM by FRET melting assay
Homo sapiens [6] = organism: Homo sapiens; test: Induction of G-quadruplex formation in human c-myc Pu27 DNA at 10 uM […] by gel electrophoresis
[7] = Inhibition of human c-myc G-quadruplex Pu27 DNA amplification at 5.0 uM by PCR-stop assay
How it was run: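 PCR-stop: Pu27 template with complementary oligomer in 1× PCR buffer, 0.16 mM dNTP, 2.5 U Taq, compound at 1.0, 2.5, 4.0 or 5.0 μM; 94 °C 3 min, then 30 cycles of 94/58/72 °C for 30 s each; products on 15% native PAGE in TBE, silver stained.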

HL-60 [8] = test: Inhibition of human c-myc gene transcription in HL60 cells at 0.7-1.7 uM after 4 days by RT-PCR; format: functional, cell-based
HL-60 [9] = test: Antiproliferative activity against human HL60 cells assessed as cell count and viability at 5 to 10 uM; format: functional, cell-based
How it was run: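 HL60 cells (RPMI-1640, 10% FBS, penicillin/streptomycin, 37 °C, 5% CO2), about 5000 per well, given freshly dissolved compound at 0–10 μM for 4 days, re-dosed at day 5 for a further 4 days; cell count and viability by trypan blue exclusion daily from day 1 to day 8.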

Row | Structure (SMILES) | ΔTm (Homo sapiens [1]) [°C] | ΔTm (Homo sapiens [2]) [°C] | Tm (Homo sapiens [3]) [°C] | IC50 [4] [µM] | IC50 (NCI) [µM] | Tm [5] [°C] | Activity (Homo sapiens [6]) | IC50 [7] [µM] | Activity (HL-60 [8]) | Activity (HL-60 [9])
1 | COc1ccc2cc3[n+](cc2c1OC)CCc1cc2c(cc1-3)OCO2 | 1 | 2 | 55 | – | – | – | – | – | – | –
2 | COc1ccc2cc3[n+](cc2c1NCCCCCCN)CCc1cc2c(cc1-3)OCO2 | 29 | 2 | 83 | 9 | 4 | 60 | Active | 2 | Active | Active
3 | COc1ccc2cc3[n+](cc2c1NCCc1ccccc1)CCc1cc2c(cc1-3)OCO2 | 20 | 1 | 74 | 18 | 2 | 59 | – | 3.6 | – | –
4 | COc1ccc2cc3[n+](cc2c1NCCCN1CCCCC1)CCc1cc2c(cc1-3)OCO2 | 24 | 1 | 78 | 69 | 38 | 59 | – | 3.2 | – | –
5 | COc1ccc2cc3[n+](cc2c1NCCCN(C)C)CCc1cc2c(cc1-3)OCO2 | 20 | 1 | 74 | 64 | 29 | 59 | – | 3.3 | – | –
6 | COc1ccc2cc3[n+](cc2c1NCCCN1CCOCC1)CCc1cc2c(cc1-3)OCO2 | 17 | 0 | 71 | 102 | 85 | 58 | – | 4.8 | – | –
7 | COc1ccc2cc3[n+](cc2c1NCCN(C)C)CCc1cc2c(cc1-3)OCO2 | 19 | 0 | 73 | 56 | 36 | 58 | – | 3.9 | – | –
8 | COc1ccc2cc3[n+](cc2c1NCCCN1CCCC1)CCc1cc2c(cc1-3)OCO2 | 25 | 2 | 78 | 32 | 22 | 60 | – | 2.3 | – | –
9 | COc1ccc2cc3[n+](cc2c1NCCN1CCOCC1)CCc1cc2c(cc1-3)OCO2 | 18 | 1 | 72 | 50 | 50 | 59 | – | 7.1 | – | –
10 | COc1ccc2cc3[n+](cc2c1NCCO)CCc1cc2c(cc1-3)OCO2 | 12 | 0 | 66 | 51 | 35 | 58 | – | 5.5 | – | –
11 | COc1ccc2cc3[n+](cc2c1NCCN1CCCCC1)CCc1cc2c(cc1-3)OCO2 | 20 | 0 | 74 | 38 | 22 | 58 | – | 4 | – | –
